Bioassay records (PubChem BioAssay)
The list is not random: actives were taken first. Their share in the collection is about 7.2%.
D1 mod – D1 CRE-luciferase signal change, two-sided – cell-based, HEK293 D1, dopamine EC30, D1 allosteric modulator project, primary screen; AID 641, 2007; B-score at 10 µM; hit rate 5.9% among 58,000; dopamine EC30 potentiation; actives deviate in either direction;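 active = luminescence count or its row- and column-corrected plate score outside the 99.7% band of the plate's sample wells, on either side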
M1 antagonist – antagonists of rat M1 muscarinic receptor; Muscarinic acetylcholine receptor M1 (Rattus norvegicus), P08482; CHO-M1 cells, Fluo-4 calcium, ACh EC80 antagonist mode; stronger effect = lower value; B-score at 10 µM; hit rate 3.4% among 64,000; AID 628, 2007;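 active = calcium fluorescence response, raw or row-and-column corrected B-score, differing from the plate sample mean either way at a set confidence level, mostly lower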
DAT uptake mod – changed hDAT dopamine uptake under cocaine IC80, either direction, primary screen, cocaine antagonist project, cell-based, LLC-PK1 hDAT, [14C]-dopamine uptake, MLSMR. Sodium-dependent dopamine transporter (Homo sapiens), Q01959. LLC-PK1 hDAT cells, [14C]-dopamine uptake with cocaine IC80; actives deviate in either direction. B-score at 10 µM. hit rate 1.3% among 110,000;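 active = Z score or B-score, a plate-position-corrected score, falls beyond the plate's 99.7% confidence bounds, in either direction; inactive = both scores lie inside the 99.7% bounds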;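 also: scored against the spread of the other compound wells on the same plate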
BAP1 block – inhibitors of BAP1 deubiquitinase, primary screen, biochemical, Ub-AMC fluorescence, kinetic; Ubiquitin carboxyl-terminal hydrolase BAP1 (Homo sapiens), Q92560; recombinant BAP1, Ub-AMC hydrolysis fluorescence kinetic; stronger effect = lower value; calls only at 20 µM; hit rate 0.48% among 72,000; AID 436, 2006;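 active = activity remaining at or below 50% of control, provided the compound also passes the data quality filters; inactive = the rest, including low values that fail the filters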;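 also: 100% = DMSO wells rate and 0% = substrate alone blank rate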
Target sequence (Q92560 whole entry, looked up): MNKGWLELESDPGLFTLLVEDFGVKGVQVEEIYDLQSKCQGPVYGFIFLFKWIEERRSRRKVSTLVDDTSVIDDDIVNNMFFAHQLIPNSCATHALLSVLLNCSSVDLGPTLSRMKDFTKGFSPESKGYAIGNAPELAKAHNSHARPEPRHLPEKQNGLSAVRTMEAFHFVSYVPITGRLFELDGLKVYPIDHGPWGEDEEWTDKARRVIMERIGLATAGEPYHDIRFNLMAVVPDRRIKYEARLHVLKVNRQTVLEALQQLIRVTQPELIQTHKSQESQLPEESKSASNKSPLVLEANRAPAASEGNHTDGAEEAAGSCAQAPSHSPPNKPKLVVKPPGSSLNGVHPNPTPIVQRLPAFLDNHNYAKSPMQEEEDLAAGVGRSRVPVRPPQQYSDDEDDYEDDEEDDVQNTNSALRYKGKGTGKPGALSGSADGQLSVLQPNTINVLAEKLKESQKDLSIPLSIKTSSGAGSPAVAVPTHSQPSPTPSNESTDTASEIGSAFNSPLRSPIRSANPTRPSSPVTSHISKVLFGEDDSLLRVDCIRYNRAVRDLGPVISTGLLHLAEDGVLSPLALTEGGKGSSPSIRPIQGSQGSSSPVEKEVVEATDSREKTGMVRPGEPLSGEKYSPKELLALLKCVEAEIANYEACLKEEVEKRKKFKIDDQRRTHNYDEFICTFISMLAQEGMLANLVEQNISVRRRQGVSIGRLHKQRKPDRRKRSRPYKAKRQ
HEK293 NFkB inh – inhibitors of PMA/ionomycin-induced NF-kB reporter, primary screen, antigen receptor NF-kB inhibitor project, cell-based, HEK-293 luciferase reporter, luminescence; HEK-293 NF-kB luciferase reporter; inhibition, % at 3 µM; hit rate 0.21% among 62,000;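 active = inhibition above the mean of all tested compounds plus 3 SD, cut at about 40% in these data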;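 also: 0% = stimulated DMSO wells and 100% = 10 µM reference inhibitor 5653914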
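Material: HEK-293 cells with stable firefly luciferase reporter driven by four HIV NF-kB elements / Also added: PMA plus ionomycin mix as NF-kB-activating stimulus / Compound dosing: 3 µM once, 0.30% DMSO / Times: 1 h pretreatment, 16 h stimulation, 37 °C / Signal: luminescence / Evaluation: per-plate % inhibition versus controls / Benchmarks: DMSO and 10 µM reference inhibitor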
M1 agonist – M1 muscarinic receptor agonists, primary screen, CHO-M1 cells, Fluo-4 calcium, agonist mode. Muscarinic acetylcholine receptor M1. hit rate 3% among 64,000. B-score at 10 µM. Fluo-4 calcium fluorescence; stronger effect = higher value;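 active = fluorescence rise, raw or as B-score row- and column-corrected plate score, outside the 99.7% band of its plate's samples, either direction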
* marks the source's active call; other numbers are inactive results; i = inactive; x = no result given.

SMILES	D1 mod	M1 antagonist	DAT uptake mod	BAP1 block	HEK293 NFkB inh	M1 agonist
CCCCCSc1nnc2c(n1)OC(C)N(C(C)=O)c1ccccc1-2 (stereo not given)	-0.762	-0.623	0.0115	i	12.2	0.0373
COc1cccc(C(=O)Nc2ccc(C)cc2)c1	-4.49*	-0.0556	1.31	i	-43.9	-0.037
CC1(C)Cc2c(sc3nc(SCC(=O)NCc4ccco4)n(-c4ccccc4)c(=O)c23)CS1	x	0.344	2.83*	i	x	0.919
COc1cc(OC)cc(C(=O)N2CCN=C2SCc2cccnc2)c1	0.0464	-0.765	1.58*	i	-6.2	0.436
NS(=O)(=O)c1ccc(CCNC(=O)NC2(C(F)(F)F)Oc3ccccc3O2)cc1	0.333	-0.699	-6.72*	x	-0.4	-1.1
CC(C)C1Nc2ccc(S(N)(=O)=O)cc2C2C=CCC21 (stereo not given)	0.0713	-0.0391	1.52	i	5.5	2.13*
c1ccc(Cc2nnc3n2CCCCC3)cc1	-0.0822	-0.113	0.226	i	x	-0.506
O=c1c2c(nc3cc(-c4ccc(F)cc4)[nH]n13)CCCC2	-5.29*	-0.329	-0.569	i	-46.3	-0.66
CCCCCC(=O)NC(NC(=S)NC1CCS(=O)(=O)C1)C(Cl)(Cl)Cl (stereo not given)	x	x	-2.97*	x	x	x
COc1ccc2c(c1)C1=NN(C(C)=O)C(c3ccc(F)cc3)C1CC2 (stereo not given)	x	x	x	i	x	x
COc1ccc(Cl)cc1N1C(=O)C2CCCN2C1c1sccc1C (stereo not given)	-2.35*	0.531	1.29	i	18.2	0.432
COc1ccc(OCC(O)CN2C(=O)c3ccccc3S2(=O)=O)cc1 (stereo not given)	-0.0407	0.389	-0.588	i	7.8	-0.00902
CCOc1ccccc1NC(=O)Cn1nnc(C(=O)Nc2ccc(C)cc2)c1N	-5.26*	-0.509	-1.45	i	23.6	0.99
O=C(N[C@@H](Cc1ccccc1)C(=O)OCc1ccccc1)c1nc[nH]c1C(=O)NCc1ccccc1	x	x	1.61*	x	x	x
COc1ccc(C=Cc2ccc([N+](=O)[O-])cc2)cc1	x	x	x	i	x	x
O=C(Nc1ccccn1)C(O)c1ccccc1 (stereo not given)	x	x	x	i	x	x
COc1ccc(C(c2nnnn2C2CCCC2)N2CCC(C)CC2)cc1 (stereo not given)	1.06	-0.125	-2.98*	i	17.7	-0.767
COc1ccc(C2C(C(=O)OCCOc3ccccc3)=C(C)NC3=C2C(=O)CCC3)cc1OC (stereo not given)	x	x	x	i	x	x
Cc1ccc(OCc2nnc(NC(=O)C(c3ccccc3)c3ccccc3)s2)cc1	x	x	x	i	x	x
CCOC(=O)CCSc1nc(-c2ccccc2)cc(C(F)(F)F)n1	x	x	0.284	x	x	x
COCCNS(=O)(=O)c1cccc2cccnc12	-1.14	-0.15	-2.74*	i	17.3	-0.509
COc1ccc(OC)c(NC(=O)Cn2cc(C(=O)c3ccco3)c3ccccc32)c1	-0.417	0.511	-0.131	x	-7.1	0.386
COc1ccc(-c2csc(C)n2)cc1OC	x	x	1.26	x	x	x
CCc1nnc(NC(=O)CSc2nnc3c4ccccc4n(C)c3n2)s1	2.39	-0.652	0.606	i	14.8	-0.333
Cc1[nH]c2ccccc2c1-c1nc2ccccc2[nH]1	-2.72*	-0.157	-0.187	i	8.1	0.594
SMILES	D1 mod	M1 antagonist	DAT uptake mod	BAP1 block	HEK293 NFkB inh	M1 agonist
CC(=O)c1cccc(NC(=O)c2nccnc2C(=O)O)c1	-3.49*	-0.155	-0.584	i	7.3	-0.0768
CCOC(=O)c1cnn(-c2ncnc3c2oc2ccccc23)c1N	-3.71*	-0.195	0.0469	i	-2.6	-0.418
O=C(c1ccccc1)c1cncc(Br)c1	1.05	-0.419	-8.1*	i	15.8	-0.119
Nc1nc2ccccc2nc1N	-0.337	1.54	-8*	i	4.7	1.17
O=C(Nc1c2c(nn1-c1ccc(Cl)cc1)CSC2)c1ccc(Cl)cc1	x	x	x	i	x	x
Cc1ccc(NC(=O)CS(=O)CC(=O)Nc2ccc3c(c2)OCO3)cc1Cl (stereo not given)	x	0.88	-7.55*	i	16.2	-0.00342
CCn1cc(C(=O)Nc2ccccc2C(=O)OC)c(=O)c2ccc(C)nc21	1.08	0.216	x	i	27.6	-0.019
COc1ccc(C2NC(=O)NC(C)=C2C(=O)Nc2ccccc2)cc1 (stereo not given)	x	x	x	i	x	x
Cc1ccc(-c2nn[nH]n2)cc1	x	0.0529	-8.16*	i	7.6	-0.0151
Cc1cccc(N(CC(=O)NC2CCCC2)C(=O)CS(=O)CC(=O)Nc2ccc3c(c2)OCO3)c1C (stereo not given)	x	x	-0.0736	x	x	x
COCCn1c(C)cc(C(=O)CSc2nnc3ccccn23)c1C	-7.25*	0.123	0.000571	i	-8.5	-0.0217
CCSc1nccc(Nc2ccccc2)c1C#N	x	x	x	i	x	x
CC(=O)c1cccc(NC(=O)Cc2cccs2)c1	-0.117	0.629	-0.119	i	-2.0	-0.684
Cc1ccc(NC(=O)CC(O)(C(F)(F)F)C(F)(F)F)c(Br)c1	0.0255	-0.285	-3*	i	8.8	-0.388
O=C1c2ccccc2C(=O)c2c1cccc2S(=O)(=O)N1CCOCC1	x	x	x	i	x	x
COC(=O)c1c(NC(=O)C2C(C=C(Cl)Cl)C2(C)C)sc2c1CCCC2 (stereo not given)	x	x	x	i	x	x
CCOC(=O)c1cccc(NC(=O)C2CCCN(S(=O)(=O)c3c(C)nn(C)c3C)C2)c1 (stereo not given)	-0.166	0.395	3.05*	i	9.9	1.34
O=C(c1ccco1)N1CCN(c2ncnc3scc(-c4cccs4)c23)CC1	0.966	-0.413	-0.925	i	17.5	1.94*
Cc1cc(/C=c2/sc3nc4ccccc4n3c2=O)c(C)n1-c1ccccn1	-6.81*	-0.309	-0.0617	x	x	-0.0875
CCCNC(=O)NC(=O)COc1c(F)c(F)cc(F)c1F	x	x	0.217	x	x	x
Cc1ccc(NC(=O)c2c(NC(=O)c3ccccc3)sc3c2CCC(C)C3)cc1 (stereo not given)	x	x	x	i	x	x
